These results are taken from ChEMBL document CHEMBL5107947, “Estimating the cooperativity of PROTAC-induced ternary complexes using 19F NMR displacement assay” (RSC Med Chem, 2021).

The species named for assay [1] is Homo sapiens. The assay is described as follows: Co-operativity factor, ratio of Ki for displacement of (2S,4R)-N-(4-bromobenzyl)-4-hydroxy-1-(3,3,3-trifluoropropanoyl)pyrrolidine-2-carboxamide from VBC E3 ligase (unknown origin) binary complex assessed as inhibition constant to Ki for displacement of (2S,4R)-N-(4-bromobenzyl)-4-hydroxy-1-(3,3,3-trifluoropropanoyl)pyrrolidine-2-carboxamide from BRD4 bromodomain 2/VBC E3 ligase (unknown origin) ternary complex assessed as inhibition constant by 19F NMR assay.

Assay [2] addresses T1, Von Hippel-Lindau disease tumor suppressor/Elongin B/Elongin C (Homo sapiens, UniProt P40337). The assay is described as follows: (§1) Displacement of (2S,4R)-N-(4-bromobenzyl)-4-hydroxy-1-(3,3,3-trifluoropropanoyl)pyrrolidine-2-carboxamide from VBC E3 ligase (unknown origin) binary complex by 19F NMR assay. The class given is protein-complex assay. In a few lines: (§2)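 Competitive 19F CPMG NMR displacement of spy molecule 19 (50 μM) from VBC (1 μM) across a titration of PROTAC concentrations. Free spy alone and spy with VBC served as the 100% and 0% displacement controls. For ternary runs Brd4(2) was present at 10 μM.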

Assay [3] has as its target T2, von Hippel-Lindau disease tumor suppressor/Bromodomain-containing protein 4/Elongin-B/Elongin-C (Homo sapiens, UniProt O60885+P40337+Q15369+Q15370). The experiment in a line: Displacement of (2S,4R)-N-(4-bromobenzyl)-4-hydroxy-1-(3,3,3-trifluoropropanoyl)pyrrolidine-2-carboxamide from BRD4 bromodomain 2/VBC E3 ligase (unknown origin) ternary complex by 19F NMR assay. It is filed as protein assay. In outline: (§3)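 19F CPMG NMR displacement of spy molecule 19 (50 μM) from VBC (1 μM) with increasing PROTAC concentrations, in the presence of 10 μM Brd4(2). Spectra of free spy molecule and spy molecule with VBC set 100% and 0% displacement.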

Assay [4] addresses T2, von Hippel-Lindau disease tumor suppressor/Bromodomain-containing protein 4/Elongin-B/Elongin-C. The experiment in a line: Displacement of (2S,4R)-N-(4-bromobenzyl)-4-hydroxy-1-(3,3,3-trifluoropropanoyl)pyrrolidine-2-carboxamide from BRD4 bromodomain 2/VBC E3 ligase (unknown origin) ternary complex assessed as inhibition constant by 19F NMR assay. It is filed as protein assay. In a few lines: as §3

The target in assay [5] is T1, Von Hippel-Lindau disease tumor suppressor/Elongin B/Elongin C. The assay is described as follows: Displacement of (2S,4R)-N-(4-bromobenzyl)-4-hydroxy-1-(3,3,3-trifluoropropanoyl)pyrrolidine-2-carboxamide from VBC E3 ligase (unknown origin) binary complex assessed as inhibition constant by 19F NMR assay. It is filed as protein-complex assay. In a few lines: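 Binary competition by 19F CPMG NMR, without Brd4(2): spy molecule 19 at 50 μM, VBC at 1 μM, titrated with increasing PROTAC concentrations. Spy molecule alone and spy molecule plus VBC served as 100% and 0% displacement references.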

The species entered for assay [6] is Homo sapiens. The assay is described as follows: Co-operativity factor, ratio of Ki for displacement of (2S,4R)-N-(4-bromobenzyl)-4-hydroxy-1-(3,3,3-trifluoropropanoyl)pyrrolidine-2-carboxamide from VBC E3 ligase (unknown origin) binary complex assessed as inhibition constant to Ki for displacement of (2S,4R)-N-(4-bromobenzyl)-4-hydroxy-1-(3,3,3-trifluoropropanoyl)pyrrolidine-2-carboxamide from BRD4 bromodomain 2/VBC E3 ligase (unknown origin) ternary complex assessed as inhibition constant by ITC assay. A general note: Isothermal titration calorimetry measures the heat released or taken up as one component is titrated into another.

In assay [7] the target is T1, Von Hippel-Lindau disease tumor suppressor/Elongin B/Elongin C. The assay is described as follows: Binding affinity to VCB E3 ligase (unknown origin) assessed as binary equilibrium dissociation constant by 19F NMR assay. It is filed as protein-complex assay.
Assay [8] is described as follows: Displacement of (2S,4R)-N-(4-bromobenzyl)-4-hydroxy-1-(3,3,3-trifluoropropanoyl)pyrrolidine-2-carboxamide from BRD3 bromodomain 2/VBC E3 ligase (unknown origin) ternary complex by 19F NMR assay. The arrangement: species or system Homo sapiens.
Assay [9] can be described thus: Displacement of (2S,4R)-N-(4-bromobenzyl)-4-hydroxy-1-(3,3,3-trifluoropropanoyl)pyrrolidine-2-carboxamide from BRD3 bromodomain 1/VBC E3 ligase (unknown origin) ternary complex assessed as inhibition constant by 19F NMR assay. The arrangement: species or system Homo sapiens.
The nature of assay [10]: Displacement of (2S,4R)-N-(4-bromobenzyl)-4-hydroxy-1-(3,3,3-trifluoropropanoyl)pyrrolidine-2-carboxamide from BRD3 bromodomain 1/VBC E3 ligase (unknown origin) ternary complex by 19F NMR assay. The arrangement: species or system Homo sapiens.
A short description of assay [11]: Displacement of (2S,4R)-N-(4-bromobenzyl)-4-hydroxy-1-(3,3,3-trifluoropropanoyl)pyrrolidine-2-carboxamide from BRD3 bromodomain 2/VBC E3 ligase (unknown origin) ternary complex assessed as inhibition constant by 19F NMR assay. Details: species or system Homo sapiens.
For assay [12], the species on record is Homo sapiens. The experiment in a line: Co-operativity factor, ratio of Ki for displacement of (2S,4R)-N-(4-bromobenzyl)-4-hydroxy-1-(3,3,3-trifluoropropanoyl)pyrrolidine-2-carboxamide from VBC E3 ligase (unknown origin) binary complex assessed as inhibition constant to Ki for displacement of (2S,4R)-N-(4-bromobenzyl)-4-hydroxy-1-(3,3,3-trifluoropropanoyl)pyrrolidine-2-carboxamide from BRD4 bromodomain 2/VBC E3 ligase (unknown origin) ternary complex assessed as inhibition constant by SPR assay. In general terms: In SPR one partner is held on a chip, and binding of the other changes the refractive index at the surface.

Assay [13] concerns the target Von Hippel-Lindau disease tumor suppressor/Elongin B/Elongin C (Homo sapiens) (UniProt P40337+Q15370+Q15369). The assay is described as §1. The class given is protein-complex assay. In a few lines:
as §2

Assay [14] is filed under the species Homo sapiens. The assay is described as follows: Co-operativity factor, ratio of Ki for displacement of (2S,4R)-N-(4-bromobenzyl)-4-hydroxy-1-(3,3,3-trifluoropropanoyl)pyrrolidine-2-carboxamide from VBC E3 ligase (unknown origin) binary complex assessed as inhibition constant to Ki for displacement of (2S,4R)-N-(4-bromobenzyl)-4-hydroxy-1-(3,3,3-trifluoropropanoyl)pyrrolidine-2-carboxamide from dual VBC E3 ligase (unknown origin) ternary complex assessed as inhibition constant by 19F NMR assay.

The species named for assay [15] is Homo sapiens. The assay is described as follows: Co-operativity factor, ratio of Ki for displacement of (2S,4R)-N-(4-bromobenzyl)-4-hydroxy-1-(3,3,3-trifluoropropanoyl)pyrrolidine-2-carboxamide from VBC E3 ligase (unknown origin) binary complex assessed as inhibition constant to Ki for displacement of (2S,4R)-N-(4-bromobenzyl)-4-hydroxy-1-(3,3,3-trifluoropropanoyl)pyrrolidine-2-carboxamide from dual VBC E3 ligase (unknown origin) ternary complex assessed as inhibition constant by […].

The target in assay [16] is T1, Von Hippel-Lindau disease tumor suppressor/Elongin B/Elongin C. The assay is described as follows: Displacement of (2S,4R)-N-(4-bromobenzyl)-4-hydroxy-1-(3,3,3-trifluoropropanoyl)pyrrolidine-2-carboxamide from dual VBC E3 ligase (unknown origin) ternary complex by 19F NMR assay. The class given is protein-complex assay. In a few lines: (§4)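 Same 19F CPMG displacement format, with spy molecule 19 at 50 μM and VBC at 1 μM. PROTAC was titrated over a range of concentrations, with spy-only and spy+VBC spectra as the 100% and 0% displacement controls. IC50 was read as 50% dissociation of the spy–VBC complex.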

Assay [17] has the same target. The experiment in a line: Displacement of (2S,4R)-N-(4-bromobenzyl)-4-hydroxy-1-(3,3,3-trifluoropropanoyl)pyrrolidine-2-carboxamide from dual VBC E3 ligase (unknown origin) ternary complex assessed as inhibition constant by 19F NMR assay. It is filed as protein-complex assay. In outline:
as §4

Active and inactive are the calls of the source. The calls are words filed in the database; no cut-off is given here.

T2 sequence (P40337 whole entry, looked up, other chains not shown): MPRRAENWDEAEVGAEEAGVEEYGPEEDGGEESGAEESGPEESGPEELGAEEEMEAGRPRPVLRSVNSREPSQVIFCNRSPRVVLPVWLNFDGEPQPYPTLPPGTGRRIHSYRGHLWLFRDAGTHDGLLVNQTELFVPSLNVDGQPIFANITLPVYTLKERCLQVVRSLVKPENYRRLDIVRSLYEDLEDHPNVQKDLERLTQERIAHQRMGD
T2 sequence (Q15369 whole entry, looked up, other chains not shown): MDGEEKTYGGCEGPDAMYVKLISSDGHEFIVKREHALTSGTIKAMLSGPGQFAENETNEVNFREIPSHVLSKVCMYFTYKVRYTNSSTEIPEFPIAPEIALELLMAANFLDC
T2 sequence (Q15370 whole entry, looked up, other chains not shown): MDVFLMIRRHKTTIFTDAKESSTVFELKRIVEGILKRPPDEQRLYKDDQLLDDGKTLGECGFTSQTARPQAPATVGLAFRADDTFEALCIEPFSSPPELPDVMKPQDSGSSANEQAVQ
T1 sequence (P40337 whole entry, looked up): as the sequence (P40337 whole entry, looked up, other chains not shown) above
Sequence of Von Hippel-Lindau disease tumor suppressor/Elongin B/Elongin C (Homo sapiens) (P40337 whole entry, looked up): as the sequence (P40337 whole entry, looked up, other chains not shown) above
Sequence of Von Hippel-Lindau disease tumor suppressor/Elongin B/Elongin C (Homo sapiens) (Q15369 whole entry, looked up): as the sequence (Q15369 whole entry, looked up, other chains not shown) above
Sequence of Von Hippel-Lindau disease tumor suppressor/Elongin B/Elongin C (Homo sapiens) (Q15370 whole entry, looked up): as the sequence (Q15370 whole entry, looked up, other chains not shown) above

For the compound `Cc1ncsc1-c1ccc(CNC(=O)[C@@H]2[C@H](F)[C@@H](O)CN2C(=O)[C@@H](NC(=O)COCCOCCOCCNC(=O)C[C@@H]2N=C(c3ccc(Cl)cc3)c3c(sc(C)c3C)-n3c(C)nnc32)C(C)(C)C)cc1`, the Ratio Ki in the assay filed under Homo sapiens [1] and in the assay listed under Homo sapiens [6] was 29 throughout. Further, the IC50 turned out to be 3020 nM in assay [2] and 346 nM in assay [3]. Further, the Ki was 71 nM in assay [4] and 2060 nM in assay [5].
On to `Cc1ncsc1-c1ccc(CNC(=O)[C@@H]2C[C@@H](O)CN2C(=O)CC(C)(C)C)cc1C(F)(F)F`, for which, in [7], the Kd came out at 67000 nM.
In the case of `Cc1ncsc1-c1ccc(CNC(=O)[C@@H]2C[C@H](O)CN2C(=O)[C@@H](NC(=O)COCCOCCOCCOCCOCC(=O)N[C@H](C(=O)N2C[C@@H](O)C[C@H]2C(=O)NCc2ccc(-c3scnc3C)cc2)C(C)(C)C)C(C)(C)C)cc1`, the IC50 in assay [2] amounted to 888 nM. Further, in assay [5], the Ki was 287 nM.
For the compound `Cc1ncsc1-c1ccc(CNC(=O)[C@@H]2C[C@@H](O)CN2C(=O)[C@@H](NC(=O)COCCOCCOCCNC(=O)C[C@@H]2N=C(c3ccc(Cl)cc3)c3c(sc(C)c3C)-n3c(C)nnc32)C(C)(C)C)cc1`, the IC50 in assay [8] worked out at 708 nM; in assay [10] it was 660 nM. The Ki in assay [9] is 118 nM; in [11], 153 nM.
Turning to `CC(=O)N1c2ccc(-c3ccc(C(=O)NCCOCCOCCOCCOCC(=O)N[C@H](C(=O)N4C[C@H](O)C[C@H]4C(=O)NCc4ccc(-c5scnc5C)cc4)C(C)(C)C)cc3)cc2[C@H](Nc2ccc(Cl)cc2)C[C@@H]1C`, the Ratio Ki in the assay filed under Homo sapiens [1] came out at 0.8; in the assay filed under Homo sapiens [12], 0.4; in the assay filed under Homo sapiens [6], 0.6. Besides, the results for the IC50 in [2] and in assay [3] were 1140 nM and 1310 nM, respectively. Besides, the Ki in [4] was 597 nM; in assay [5] it was 471 nM.
As to `Cc1ncsc1-c1ccc(CNC(=O)[C@@H]2C[C@H](O)CN2C(=O)[C@@H](NC(=O)COCCOCCOCCOCCOCCOCC(=O)N[C@H](C(=O)N2C[C@@H](O)C[C@H]2C(=O)NCc2ccc(-c3scnc3C)cc2)C(C)(C)C)C(C)(C)C)cc1`, in assay [13], the result was Active.
As for `CC(=O)N1c2ccc(-c3ccc(C(=O)NCCOCCOCC(=O)N[C@H](C(=O)N4C[C@H](O)C[C@H]4C(=O)NCc4ccc(-c5scnc5C)cc4)C(C)(C)C)cc3)cc2[C@H](Nc2ccc(Cl)cc2)C[C@@H]1C`, the Ratio Ki is 0.4 in the assay filed under Homo sapiens [1], 0.2 in the assay filed under Homo sapiens [12] and 0.1 in the assay filed under Homo sapiens [6]. For the same compound, the IC50 in assay [2] is 1210 nM; in [3] it was 2110 nM. Besides, the Ki in assay [4] stood at 1190 nM; in assay [5], 529 nM.
Regarding `O=C(NCc1ccc(Br)cc1)[C@@H]1C[C@@H](O)CN1C(=O)CC(F)(F)F`, the Kd in assay [7] turned out to be 145000 nM.
The same measure, in the same setting: to `Cc1ncsc1-c1ccc(CNC(=O)[C@@H]2C[C@@H](O)CN2C(=O)C(F)(F)F)cc1` belongs 25000 nM.
In the case of `Cc1ncsc1-c1ccc(CNC(=O)[C@@H]2C[C@@H](O)CN2C(=O)[C@@H](NC(=O)COCCOCCOCCOCCOCCOCC(=O)N[C@H](C(=O)N2C[C@H](O)C[C@H]2C(=O)NCc2ccc(-c3scnc3C)cc2)C(C)(C)C)C(C)(C)C)cc1`, the Ratio Ki in the assay filed under Homo sapiens [14] and in the assay listed under Homo sapiens [15] was 7 throughout. The compound also returned an IC50 in [16] of 277 nM. Further, the Ki in [17] turned out to be 39 nM.

One may read the IC50 as the midpoint of a concentration-inhibition curve. A higher IC50 goes with lower potency. Usually Ki stands for the equilibrium dissociation constant of an inhibitor or competing ligand from its target. In general, Kd refers to the equilibrium constant for the complex coming apart.
